The source of these data is ChEMBL document CHEMBL1135904, “Toward an optimal joint recognition of the S1' subsites of endothelin converting enzyme-1 (ECE-1), angiotensin converting enzyme (ACE), and neutral endopeptidase (NEP)” (J Med Chem, 2002).

In general, IC50 refers to the concentration that inhibits the measured activity by half. Read a high IC50 as a need for much substance. For orientation: Ki means a measure of affinity in units of concentration, obtained from inhibition or displacement.

The target of assay [1] is T1, Neprilysin (Oryctolagus cuniculus, UniProt P08049).
T1 sequence (P08049 whole entry): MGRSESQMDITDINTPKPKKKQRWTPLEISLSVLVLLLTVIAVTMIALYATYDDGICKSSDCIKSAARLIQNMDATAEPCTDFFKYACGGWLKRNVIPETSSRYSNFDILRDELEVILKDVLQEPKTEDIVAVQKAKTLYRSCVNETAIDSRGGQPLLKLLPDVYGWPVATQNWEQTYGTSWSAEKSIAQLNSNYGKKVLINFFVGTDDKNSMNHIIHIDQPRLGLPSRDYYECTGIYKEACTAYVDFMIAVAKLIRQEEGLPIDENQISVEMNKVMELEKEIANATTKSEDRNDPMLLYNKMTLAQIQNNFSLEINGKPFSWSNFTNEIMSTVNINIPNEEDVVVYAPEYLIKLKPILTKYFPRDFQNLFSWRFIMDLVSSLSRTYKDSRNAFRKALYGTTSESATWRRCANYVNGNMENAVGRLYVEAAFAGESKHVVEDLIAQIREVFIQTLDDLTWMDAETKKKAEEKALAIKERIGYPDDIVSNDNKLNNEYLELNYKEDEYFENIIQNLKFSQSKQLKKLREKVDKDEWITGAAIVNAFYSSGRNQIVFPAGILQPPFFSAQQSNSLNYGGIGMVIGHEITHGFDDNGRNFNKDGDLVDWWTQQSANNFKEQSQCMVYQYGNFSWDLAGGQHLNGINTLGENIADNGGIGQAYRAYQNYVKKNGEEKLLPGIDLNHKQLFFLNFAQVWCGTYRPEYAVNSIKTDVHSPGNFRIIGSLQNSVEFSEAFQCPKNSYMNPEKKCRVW
Kind of assay: (§1) Inhibition of neutral endopeptidase (NEP). A digest of the protocol:
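NEP purified from rabbit kidney (final 250 ng/mL) preincubated 10 min at 37 °C with or without increasing inhibitor concentrations in 50 mM Tris-HCl pH 7.4. Substrate Dansyl-Gly-(p-NO2)Phe-β-Ala (DGPA; Km 37 μM) added to 50 μM final. Reaction stopped after 1 h with DMSO. Fluorescence read at ex 340/em 530 nm.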

Assay [2] deals with T2, Endothelin-converting enzyme 1 (Homo sapiens, UniProt P42892).
T2 sequence (P42892 whole entry): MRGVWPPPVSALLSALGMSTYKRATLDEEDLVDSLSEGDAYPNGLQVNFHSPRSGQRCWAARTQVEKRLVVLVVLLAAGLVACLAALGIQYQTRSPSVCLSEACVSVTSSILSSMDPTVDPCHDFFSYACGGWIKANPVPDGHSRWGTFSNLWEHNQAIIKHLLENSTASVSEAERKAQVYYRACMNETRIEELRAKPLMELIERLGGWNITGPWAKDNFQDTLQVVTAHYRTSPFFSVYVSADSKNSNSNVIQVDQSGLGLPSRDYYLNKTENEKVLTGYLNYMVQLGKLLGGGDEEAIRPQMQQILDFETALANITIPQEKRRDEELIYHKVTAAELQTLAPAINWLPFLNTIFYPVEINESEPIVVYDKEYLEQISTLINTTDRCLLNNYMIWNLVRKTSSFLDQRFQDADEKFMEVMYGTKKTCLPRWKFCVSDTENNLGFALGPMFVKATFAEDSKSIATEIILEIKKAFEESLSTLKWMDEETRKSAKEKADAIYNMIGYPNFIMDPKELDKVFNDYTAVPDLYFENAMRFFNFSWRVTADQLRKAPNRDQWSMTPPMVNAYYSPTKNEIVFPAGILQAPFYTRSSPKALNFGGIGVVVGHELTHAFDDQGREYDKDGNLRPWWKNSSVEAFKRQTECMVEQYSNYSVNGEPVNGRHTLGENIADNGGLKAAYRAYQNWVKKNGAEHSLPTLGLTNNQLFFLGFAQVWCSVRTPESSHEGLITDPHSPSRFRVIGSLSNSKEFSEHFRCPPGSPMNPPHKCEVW
The assay can be described thus: Inhibition activity towards human recombinant Endothelin-converting enzyme 1 (hECE-1c) expressed in Cos-7 cells. The assay is classed as cell-based. In short, it runs like this: (§2)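 Recombinant human ECE-1c from Cos-7 cells, 4 µg total protein per well, preincubated 10 min at 37 °C in 50 mM tris-maleate pH 6-8 with or without rising inhibitor concentrations. Reaction started with 20 µM (Pya21-(p-NO2)Phe22)bigET(19-35) (Km 20 µM), run 1 h at 37 °C, stopped by cooling. Fluorescence read at ex 340/em 400 nm.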

Assay [3] concerns the target T1, Neprilysin. The assay can be described thus: Inhibition of neutral endopeptidase (NEP) isolated from rabbit kidney. A digest of the protocol:
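Rabbit kidney NEP purified to homogeneity, final 250 ng/mL, preincubated 10 min at 37 °C with or without rising inhibitor concentrations in 50 mM Tris-HCl pH 7.4. Then 50 µM DGPA (Dansyl-Gly-(p-NO2)Phe-β-Ala; Km 37 µM) added for 1 h. Stopped with DMSO. Fluorescence read at ex 340/em 530 nm.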

Assay [4] deals with T3, Angiotensin-converting enzyme (Rattus norvegicus, UniProt P47820).
T3 sequence (P47820 whole entry): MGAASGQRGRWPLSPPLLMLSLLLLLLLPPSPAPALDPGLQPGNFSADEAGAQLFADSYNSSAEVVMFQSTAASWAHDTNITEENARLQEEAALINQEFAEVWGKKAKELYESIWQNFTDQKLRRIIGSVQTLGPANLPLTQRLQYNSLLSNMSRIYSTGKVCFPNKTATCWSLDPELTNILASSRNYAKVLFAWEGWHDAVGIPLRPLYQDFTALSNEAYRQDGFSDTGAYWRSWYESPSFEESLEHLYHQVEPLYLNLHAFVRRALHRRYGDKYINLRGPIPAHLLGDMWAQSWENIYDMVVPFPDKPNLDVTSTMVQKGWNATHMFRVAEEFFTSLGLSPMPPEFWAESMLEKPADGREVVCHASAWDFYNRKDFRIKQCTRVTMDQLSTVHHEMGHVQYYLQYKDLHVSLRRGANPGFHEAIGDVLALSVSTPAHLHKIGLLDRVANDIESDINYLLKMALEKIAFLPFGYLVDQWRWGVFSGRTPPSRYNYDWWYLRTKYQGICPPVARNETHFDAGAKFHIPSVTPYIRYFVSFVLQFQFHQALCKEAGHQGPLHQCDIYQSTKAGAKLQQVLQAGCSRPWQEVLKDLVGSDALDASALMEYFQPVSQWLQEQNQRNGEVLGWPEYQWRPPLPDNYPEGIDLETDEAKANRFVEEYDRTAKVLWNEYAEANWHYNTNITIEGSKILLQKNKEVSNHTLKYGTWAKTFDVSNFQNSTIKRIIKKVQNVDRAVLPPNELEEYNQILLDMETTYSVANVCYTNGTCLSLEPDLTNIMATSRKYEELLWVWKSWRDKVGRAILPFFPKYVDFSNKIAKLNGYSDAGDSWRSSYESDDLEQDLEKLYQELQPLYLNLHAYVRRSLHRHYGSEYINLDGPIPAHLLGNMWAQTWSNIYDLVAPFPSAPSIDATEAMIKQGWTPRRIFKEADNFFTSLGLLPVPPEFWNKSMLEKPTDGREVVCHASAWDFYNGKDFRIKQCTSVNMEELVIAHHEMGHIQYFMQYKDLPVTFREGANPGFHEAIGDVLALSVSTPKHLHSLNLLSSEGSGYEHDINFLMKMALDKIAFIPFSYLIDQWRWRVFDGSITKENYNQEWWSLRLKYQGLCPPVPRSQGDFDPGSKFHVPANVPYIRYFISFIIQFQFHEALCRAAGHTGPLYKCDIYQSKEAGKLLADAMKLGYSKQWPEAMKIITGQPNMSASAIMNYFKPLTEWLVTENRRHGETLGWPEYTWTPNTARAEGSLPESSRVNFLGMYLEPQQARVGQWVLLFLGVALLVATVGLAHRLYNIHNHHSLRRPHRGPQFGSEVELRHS
The assay can be described thus: Inhibition of Angiotensin I converting enzyme (ACE) purified from rat testis. A digest of the protocol: (§3)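 ACE purified from rat testis, final 0.02 pmol/100 µL, preincubated 10 min at 37 °C with or without various inhibitor concentrations in 50 mM Tris/HCl/NaCl 1% pH 7.4. Then 50 µM N-Cbz-Phe-His-Leu (Km 50 µM) added for 30 min. Stopped with 2 N NaOH and diluted with water. Released His-Leu measured fluorometrically.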

Assay [5] addresses T3, Angiotensin-converting enzyme. Kind of assay: Inhibition of Angiotensin I converting enzyme (ACE). In short, it runs like this:
as §3

For assay [6], the target named is T2, Endothelin-converting enzyme 1. Kind of assay: (§4) Inhibition of Endothelin-converting enzyme 1 (ECE). A digest of the protocol:
as §2

In assay [7] the target is T1, Neprilysin. The assay is described as §1. A digest of the protocol: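 NEP purified from rabbit kidney (final 250 ng/mL) preincubated 10 min at 37 °C with or without increasing inhibitor concentrations in 50 mM Tris-HCl pH 7.4. Reaction stopped after 1 h with DMSO.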
The source holds these as a separate data set.

For assay [8], the target named is T3, Angiotensin-converting enzyme. The assay can be described thus: Inhibition of Angiotensin I converting enzyme ACE). A digest of the protocol: as §3
Assay [9] addresses T2, Endothelin-converting enzyme 1. Described as §4. This is another data set of the same source.

Each structure is given as a SMILES string. Where only a bound is given, the exact number is not on record here.

In the case of `O=C(O)[C@H](Cc1ccc2c(c1)oc1ccccc12)NCP(=O)(O)O`, at Neprilysin [1], inhibition was half-maximal at 2300 nM (IC50).

For the compound `O=C(O)[C@H](Cc1c[nH]c2ccccc12)NC(=O)[C@@H](CS)[C@H]1CCc2ccccc21`, the Ki in [2] is 290 nM; on Neprilysin [3], 2.1 nM; in [4], 10 nM.

Take `O=P(O)(O)C(CCc1cccc2ccccc12)N[C@@H](Cc1ccc(-c2ccccc2)cc1)c1nnn[nH]1` (stereo partly drawn): the Ki is above 10000 nM in assay [5], 10.8 nM in assay [6] and 2.2 nM at Neprilysin [7].

In the case of `O=C1N[C@H](C(=O)O)CCCCCCc2cccc(c2)CC1CS` (stereo partly drawn), the IC50 in assay [8] was determined as 175 nM; against Neprilysin [1] it was 4 nM; in assay [9], 620 nM.

With `O=C(O)C(Cc1c[nH]c2ccccc12)NC(=O)C(CS)C(c1ccccc1)c1ccccc1` (stereo not drawn), the Ki is 250 nM in assay [5], above 10000 nM in assay [6] and 140 nM on Neprilysin [7].

Take `CS(=O)(=O)N[C@@H](CCCCN)C(=O)N[C@@H](Cc1ccccc1)P(=O)(O)CC1(C(=O)N[C@@H](Cc2c[nH]c3ccccc23)C(=O)O)CCCC1`: the IC50 on Neprilysin [1] turned out to be 90 nM.

`C[C@H](CS)C(=O)N1CCC[C@H]1C(=O)O` [CAPTOPRIL]: the Ki was above 10000 nM in assay [6] and above 1000 nM at Neprilysin [7].

In the case of `O=C(O)CNC(=O)C(CS)Cc1ccccc1` (stereo not drawn) [THIORPHAN], the inhibitory constant (Ki) in assay [5] was above 100 nM; in assay [6] it was above 10000 nM.
